The text below walks through data of ChEMBL document CHEMBL1144504, “Antitumor studies. Part 1: design, synthesis, antitumor activity, and AutoDock study of 2-deoxo-2-phenyl-5-deazaflavins and 2-deoxo-2-phenylflavin-5-oxides as a new class of antitumor agents” (Bioorg Med Chem, 2007).

Molecules are shown by their SMILES.

One assay relates to CCRF-HSB-2. Kind of assay: Growth inhibition of human CCRF-HSB-2 cells by MTT assay. It counts as functional, cell-based. The procedure, abridged: (§1)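 5×10^3 cells per well seeded with compound added simultaneously, triplicate wells, 72 h at 37 °C in humidified 5% CO2. MTT (5 mg/mL stock in Ca/Mg-free PBS) added for a further 4 h at 37 °C. Formazan solubilized in 0.02 N HCl/50% DMF/20% SDS, OD570 read. Inhibition (%) = (1 − T/C) × 100 against mean control; IC50 taken from dose–response curve.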

A further assay deals with KB. Nature of the assay: Growth inhibition of human KB cells by MTT assay. The assay is classed as functional, cell-based. In short, it runs like this: as §1
Another assay deals with NCI-H460. Kind of assay: Growth inhibition of human NCI-H460 cells by MTT assay. It counts as functional, cell-based. In short, it runs like this: as §1
For orientation: Tetrazolium assays rely on reduction of a dye to a coloured formazan, in cell work by metabolically active cells.

In a further assay the test system is HCT-116. Kind of assay: Growth inhibition of human HCT116 cells by MTT assay. It counts as functional, cell-based. In short, it runs like this: as §1
Assay [1] relates to A-431. Kind of assay: Growth inhibition of human A431 cells by MTT assay. It counts as functional, cell-based. The procedure, abridged: as §1
Assay [2] relates to A-431. Nature of the assay: Antitumor activity against human A431 xenograft in intratumorally dosed BALB/c nude mouse at 25 mg/kg after 17 days relative control. The assay is classed as functional. The procedure, abridged:
(§2)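 A431 implanted subcutaneously in BALB/c nude mice; dosing begins (day 1) when tumors reach 100–300 mm3. Compound suspended in 0.5% gum arabic. Intratumoral: five daily doses per week for 3 weeks (days 1-5, 8-12, 15-19). Intraperitoneal and oral: daily for 10 days (days 1-10). Tumor length a and width b measured 2–3 times weekly; volume = a×b²/2; T/C % = (Tn/T1)×100/(Cn/C1).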
For orientation: Xenograft models place foreign cells or tissue in a host animal.

For assay [3], the system named is Mus musculus. Nature of the assay: Weight change in intratumorally dosed BALB/c nude mouse bearing human A431 cells at 25 mg/kg after 17 days. The assay is classed as functional, A-431. The procedure, abridged: (§3)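 BALB/c nude mice bearing subcutaneous A431 tumors, dosed from the day tumors reach 100–300 mm3. Vehicle: 0.5% gum arabic suspension. Intratumoral schedule: days 1-5, 8-12, 15-19. Intraperitoneal and oral schedule: daily, days 1-10. Body weight change in g recorded at 17 days (it), 10 days (ip) or 18 days (po) after treatment.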

Assay [4] deals with A-431. Kind of assay: Antitumor activity against human A431 xenograft in BALB/c nude mouse at 75 mg/kg, po after 18 days relative control. The assay is classed as functional. The procedure, abridged:
as §2

Assay [5] has as its system Mus musculus. Nature of the assay: Weight change in human […] A431 xenografted BALB/c nude mouse at 75 mg/kg, po after 18 days. The assay is classed as functional. The procedure, abridged: as §3
Assay [6] deals with A-431. Nature of the assay: Antitumor activity against human A431 xenograft in BALB/c nude mouse at 150 mg/kg, po after 18 days relative control. The assay is classed as functional. The procedure, abridged: as §2
Assay [7] concerns Mus musculus. Kind of assay: Weight change in human A431 xenografted BALB/c nude mouse at 150 mg/kg, po after 18 days. The assay is classed as functional. The procedure, abridged: as §3
In assay [8] the test system is A-431. Kind of assay: Antitumor activity against human A431 xenograft in BALB/c nude mouse at 100 mg/kg, ip after 10 days relative control. The settings on record: route intraperitoneal. The assay is classed as functional. The procedure, abridged: as §2
For assay [9], the system named is Mus musculus. Kind of assay: Weight change in human A431 xenografted BALB/c nude mouse at 100 mg/kg, ip after 10 days. The assay is classed as functional. The settings on record: route intraperitoneal. In short, it runs like this: as §3
Assay [10] relates to Mus musculus. Nature of the assay: Weight change in human A431 xenografted BALB/c nude mouse at 1 mg/kg, ip after 10 days. The assay is classed as functional. The settings on record: route intraperitoneal. In short, it runs like this:
(§4)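 A431 cells implanted subcutaneously into BALB/c nude mice. Dosing began (day 1) once tumors reached 100–300 mm3, given ip as a suspension in 0.5% gum arabic, daily for days 1–10. Tumor length (a) and width (b) were measured 2–3 times weekly; volume = (a×b²)/2. T/C % = (Tn/T1)×100/(Cn/C1), read on day 10. Body weight change was given in g.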

For assay [11], the system named is A-431. Nature of the assay: Antitumor activity against human A431 xenograft in BALB/c nude mouse at 1 mg/kg, po after 18 days relative control. It counts as functional. The procedure, abridged:
(§5)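 Subcutaneous A431 xenografts in BALB/c nude mice were dosed orally once tumors reached 100–300 mm3 (day 1). Dosing was daily for days 1–10 as a suspension in 0.5% gum arabic. Volume = (a×b²)/2 from calipered length and width. Relative volume T/C % = (Tn/T1)×100/(Cn/C1) and body weight change (g) were assessed 18 days after treatment.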

Assay [12] concerns Mus musculus. Nature of the assay: Weight change in human A431 xenografted BALB/c nude mouse at 1 mg/kg, po after 18 days. The assay is classed as functional. The procedure, abridged:
as §5

In assay [13] the test system is Mus musculus. Kind of assay: Weight change in intratumorally dosed BALB/c nude mouse bearing human A431 cells at 1 mg/kg after 17 days. It counts as functional, A-431. The procedure, abridged:
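A431 was transplanted subcutaneously into BALB/c nude mice. Intratumoral injections of a suspension in 0.5% gum arabic started when tumors reached 100–300 mm3. Injections were given five consecutive days per week for 3 weeks (days 1–5, 8–12, 15–19). Body weight change (g) was recorded on day 17.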

Assay [14] has as its system A-431. Nature of the assay: Antitumor activity against human A431 xenograft in BALB/c nude mouse at 1 mg/kg, ip after 10 days relative control. The assay is classed as functional. The settings on record: route intraperitoneal. The procedure, abridged: as §4

Usually IC50 stands for the concentration that gives 50% inhibition. A high value points to weaker potency in that assay. Take `Cc1cccc2cc3c(=O)nc(-c4ccccc4)nc-3n(C)c12`: the values for the IC50 in the assay on CCRF-HSB-2 and in the assay with KB were 700 nM and 3980 nM, respectively.

`COc1ccc2c(c1)cc1c(=O)nc(-c3ccccc3)nc-1n2C`: the IC50 is 3100 nM with NCI-H460, 2910 nM in the assay on HCT-116, 1230 nM with CCRF-HSB-2 and 500 nM in the assay on KB.

Take `COc1ccc2cc3c(=O)nc(-c4ccccc4)nc-3n(C)c2c1`: the IC50 in the assay with CCRF-HSB-2 was 2140 nM; with KB it was 5040 nM.

Take `CCn1c2nc(-c3ccccc3)nc(=O)c-2cc2cc(C)ccc21`: the 50% inhibitory concentration (IC50) with CCRF-HSB-2 stood at 730 nM; with KB it was 510 nM.

Regarding `COc1ccc2cc3c(=O)nc(-c4ccccc4)nc-3[nH]c2c1`, the IC50 worked out at 24400 nM with CCRF-HSB-2 and 62700 nM in the assay with KB.

As to `CCn1c2nc(-c3ccccc3)nc(=O)c-2[n+]([O-])c2ccccc21`, the 50% inhibitory concentration (IC50) in the assay with CCRF-HSB-2 turned out to be 960 nM; with KB, 2380 nM.

For the compound `Cn1c2nc(-c3ccccc3)nc(=O)c-2[n+]([O-])c2ccccc21`, the IC50 stood at 2720 nM with NCI-H460; 1800 nM in the assay with HCT-116; 1310 nM in the assay on A-431 [1]; 970 nM in the assay with CCRF-HSB-2; 1080 nM with KB.

For `CC(C)n1c2nc(-c3ccccc3)nc(=O)c-2[n+]([O-])c2ccccc21`, the IC50 amounted to 6050 nM with NCI-H460, 6580 nM in the assay on HCT-116, 980 nM in the assay with CCRF-HSB-2 and 2180 nM in the assay on KB.

On to `Cc1ccc2c(c1)[n+]([O-])c1c(=O)nc(-c3ccccc3)nc-1n2C`, for which the half-inhibitory concentration (IC50) came out at 4390 nM in the assay on NCI-H460, 3250 nM in the assay with HCT-116, 500 nM with CCRF-HSB-2 and 1750 nM in the assay with KB.

Take `Cc1cccc2cc3c(=O)nc(-c4ccccc4)nc-3[nH]c12`: the IC50 with CCRF-HSB-2 is 299000 nM; in the assay with KB, > 350000 nM.

Consider `COc1ccc2c(c1)[n+]([O-])c1c(=O)nc(-c3ccccc3)nc-1n2C`, for which the IC50 in the assay with NCI-H460 is 1330 nM; in the assay with HCT-116, 720 nM.

Consider `COc1cc2c(c(OC)c1OC)[n+]([O-])c1c(=O)nc(-c3ccccc3)nc-1n2C`, for which the IC50 stood at 3720 nM in the assay with NCI-H460 and 3760 nM in the assay on HCT-116.

With `CCn1c2nc(-c3ccccc3)nc(=O)c-2cc2ccccc21`, the IC50 was 760 nM with A-431 [1], 1790 nM with CCRF-HSB-2 and 2620 nM in the assay with KB. The results for the Activity with A-431 [2] and in the assay on Mus musculus [3] were 109% and -1.6 g, respectively.

`Cc1ccc2c(c1)cc1c(=O)nc(-c3ccccc3)nc-1n2C`: the IC50 with NCI-H460 worked out at 2080 nM; in the assay on HCT-116, 1680 nM; in the assay on A-431 [1], 2450 nM; with CCRF-HSB-2 it was 1490 nM; in the assay with KB, 1860 nM.

Regarding `Cn1c2nc(-c3ccccc3)nc(=O)c-2cc2ccccc21`, the Activity is reported as 97.6% in the assay on A-431 [4]; -0.9 g in the assay on Mus musculus [5]; 51.8% in the assay with A-431 [6]; -0.4 g in the assay on Mus musculus [7]; 57.2% in the assay on A-431 [2]; 0.1 g in the assay with Mus musculus [3]. For the same compound, the Activity with A-431 [8] was 53.4%; in the assay with Mus musculus [9], -1.7 g. The IC50 with NCI-H460 was 2230 nM; in the assay with HCT-116, 2110 nM; in the assay on A-431 [1], 1440 nM; with CCRF-HSB-2 it was 11800 nM; with KB, 2330 nM.

Consider `Cc1cccc2c1n(C)c1nc(-c3ccccc3)nc(=O)c-1[n+]2[O-]`, for which the IC50 was determined as 1290 nM in the assay on CCRF-HSB-2 and 3280 nM in the assay with KB.

As for `CCn1c2nc(-c3ccccc3)nc(=O)c-2[n+]([O-])c2cc(C)ccc21`, the values for the IC50 in the assay on CCRF-HSB-2 and with KB were 1710 nM and 2970 nM, respectively.

Take `O=c1nc(-c2ccccc2)nc2[nH]c3ccccc3cc1-2`: the IC50 was 3880 nM in the assay with A-431 [1], 3830 nM in the assay with CCRF-HSB-2 and 5120 nM in the assay on KB.

Regarding `Nc1ccn([C@@H]2O[C@H](CO)[C@@H](O)[C@@H]2O)c(=O)n1` [CYTARABINE], the IC50 with CCRF-HSB-2 was determined as 150 nM; in the assay on KB it was 700 nM.

`COc1cccc2c1C(=O)c1c(O)c3c(c(O)c1C2=O)C[C@@](O)(C(=O)CO)C[C@@H]3O[C@H]1C[C@H](N)[C@H](O)[C@H](C)O1` [DOXORUBICIN] returned an IC50 with A-431 [1] of 50 nM.

For `CN[C@@H]1C[C@H]2O[C@@](C)([C@@H]1OC)n1c3ccccc3c3c4c(c5c6ccccc6n2c5c31)C(=O)NC4` [STAUROSPORINE], the Activity in the assay with Mus musculus [10] was -1 g; in the assay with A-431 [11], 72.9%; in the assay with Mus musculus [12] it was -2 g; in the assay on Mus musculus [13], -0.6 g; in the assay with A-431 [14], 84.9%.
